The values below come from ChEMBL document CHEMBL1137560, “Synthesis and monoamine oxidase inhibitory activity of new pyridazine-, pyrimidine- and 1,2,4-triazine-containing tricyclic derivatives” (J Med Chem, 2007).

Assay [1] concerns the target T1, Amine oxidase [flavin-containing] A (Rattus norvegicus, UniProt P21396).
T1 sequence (P21396 whole entry): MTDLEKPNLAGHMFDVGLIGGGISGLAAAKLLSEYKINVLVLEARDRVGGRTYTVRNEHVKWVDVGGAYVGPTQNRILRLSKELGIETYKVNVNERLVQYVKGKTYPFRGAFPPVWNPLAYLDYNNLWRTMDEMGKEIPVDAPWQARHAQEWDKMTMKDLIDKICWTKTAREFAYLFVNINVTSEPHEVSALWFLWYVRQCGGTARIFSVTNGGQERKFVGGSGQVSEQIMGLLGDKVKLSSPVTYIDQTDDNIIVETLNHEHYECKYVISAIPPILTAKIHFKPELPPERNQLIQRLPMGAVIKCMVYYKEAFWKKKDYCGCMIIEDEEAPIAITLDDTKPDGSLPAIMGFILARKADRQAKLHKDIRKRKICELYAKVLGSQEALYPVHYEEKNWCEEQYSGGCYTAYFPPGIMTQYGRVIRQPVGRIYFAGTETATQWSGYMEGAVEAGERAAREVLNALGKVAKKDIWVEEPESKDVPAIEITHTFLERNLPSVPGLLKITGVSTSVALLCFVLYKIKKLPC
Briefly: Inhibition of MAOA in rat brain mitochondria at 1 uM.

For assay [2], the target named is T2, Amine oxidase [flavin-containing] B (Rattus norvegicus, UniProt P19643).
T2 sequence (P19643 whole entry): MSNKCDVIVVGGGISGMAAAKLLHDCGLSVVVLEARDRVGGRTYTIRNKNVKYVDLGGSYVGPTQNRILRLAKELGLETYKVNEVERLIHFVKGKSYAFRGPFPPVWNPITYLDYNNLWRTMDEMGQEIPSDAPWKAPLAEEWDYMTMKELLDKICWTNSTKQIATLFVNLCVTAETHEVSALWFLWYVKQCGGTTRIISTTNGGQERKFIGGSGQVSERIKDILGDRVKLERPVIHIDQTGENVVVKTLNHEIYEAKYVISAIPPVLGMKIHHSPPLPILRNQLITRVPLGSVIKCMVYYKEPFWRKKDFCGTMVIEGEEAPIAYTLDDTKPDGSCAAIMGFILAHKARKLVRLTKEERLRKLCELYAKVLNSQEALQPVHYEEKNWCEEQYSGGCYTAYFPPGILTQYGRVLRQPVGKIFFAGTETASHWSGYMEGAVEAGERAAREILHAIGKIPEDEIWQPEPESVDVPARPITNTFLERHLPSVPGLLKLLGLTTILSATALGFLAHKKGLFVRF
Description: Inhibition of MAOB in rat brain mitochondria at 1 uM.

The target in assay [3] is T1, Amine oxidase [flavin-containing] A. Briefly: Inhibition of MAOA in rat brain mitochondria. A digest of the protocol:
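Rat brain mitochondrial suspension, isotonic Na2HPO4/KH2PO4–KCl buffer, pH 7.40, 37 °C, with 5% DMSO cosolvent. Preincubated 5 min with selegiline to isolate MAO-A. Continuous spectrophotometric assay: 90 µM kynuramine (its KM) oxidized to 4-hydroxyquinoline, followed at 314 nm. Top concentration tested 100 µM; IC50 calculated from a hyperbolic equation.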

Assay [4] addresses T2, Amine oxidase [flavin-containing] B. Briefly: Inhibition of MAOB in rat brain mitochondria. A digest of the protocol: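 MAO-B measured in rat brain mitochondrial suspension after 5 min preincubation with clorgyline. Incubations at pH 7.40 (isotonic phosphate/KCl) and 37 °C, 5% DMSO cosolvent. Kynuramine 60 µM (its KM); 4-hydroxyquinoline formation read continuously at 314 nm. Highest concentration 100 µM; IC50 derived by hyperbolic equation fit.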

For assay [5], the target named is T1, Amine oxidase [flavin-containing] A. Description: Inhibition of MAOA in rat brain mitochondria at 10 uM.
Assay [6] addresses T2, Amine oxidase [flavin-containing] B. Description: Inhibition of MAOB in rat brain mitochondria at 10 uM.
Assay [7] has as its target T1, Amine oxidase [flavin-containing] A. Description: Inhibition of MAOA in rat brain mitochondria at 50 uM.
The target in assay [8] is T2, Amine oxidase [flavin-containing] B. Description: Inhibition of MAOB in rat brain mitochondria at 20 uM.
Assay [9] has the same target. Briefly: Inhibition of MAOB in rat brain mitochondria at 50 uM.
Assay [10] has the same target. Description: Inhibition of MAOB in rat brain mitochondria at 25 uM. The essentials:
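Rat brain mitochondrial suspension, pre-treated 5 min with clorgyline to isolate MAO-B. Kynuramine substrate at 60 µM (its KM) in isotonic Na2HPO4/KH2PO4/KCl buffer, pH 7.40, 37 °C, with 5% DMSO cosolvent. 4-Hydroxyquinoline formation followed continuously at 314 nm. Percent inhibition taken at the compound's maximum solubility; means ± SEM of three experiments, each run in duplicate.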

Take `O=C1c2ccccc2-c2cnc(-c3cccc([N+](=O)[O-])c3)nc21`: the results for the inhibition at 1 µM in assay [1] and in [2] were 5% and 12%, respectively.

As to `O=C(c1ccccc1)c1cnncc1-c1ccc(Cl)cc1`, the IC50 is 30.8 µM in assay [3] and > 100 µM in [4].

With `Nc1cccc(-c2nnc3c(n2)-c2ccccc2C3=O)c1`, the inhibition at 10 µM amounted to 12% in [5] and 17% in [6].

`O=C1c2ccccc2-c2nn(-c3ccccc3)c(=O)cc21` returned an IC50 in assay [4] of 38 µM. This molecule returned an inhibition at 50 µM in assay [7] of 46%.

With `c1ccc(-c2ncc3c(n2)Cc2ccccc2-3)cc1`, the IC50 was 16.7 µM in assay [3] and 13 µM in assay [4].

In assay [5], `O=C1c2ccccc2-c2nnc(COc3ccccc3)cc21` returned an inhibition at 10 µM of 0%. This molecule showed an IC50 in assay [4] of 2.51 µM.

Molecule `O=C1c2ccccc2-c2nnc(COc3ccc(F)cc3)cc21` gave an inhibition at 10 µM in [5] of 12%. In assay [4], this molecule registered an IC50 of 1.9 µM.

Regarding `O=C1c2ccccc2-c2nc(-c3cccc([N+](=O)[O-])c3)nnc21`, in assay [5], the inhibition at 10 µM came to 23%. The IC50 in assay [4] amounted to 0.08 µM.

`c1ccc(-c2ncc3c(n2)-c2ccccc2C3)cc1` returned an IC50 in [3] of 18 µM. The inhibition at 20 µM in assay [8] came to 37%.

As for `O=C1c2ccccc2-c2nc(-c3ccccc3)nnc21`, testing at 10 µM in assay [5] gave an inhibition of 21%. Further, 6.31 µM corresponded to half-maximal inhibition in assay [4] (IC50).

For `c1ccc2c(c1)nnc1c3ccccc3[nH]c21`, in assay [3], the midpoint of inhibition, the IC50, lay at 29.7 µM. In addition, the inhibition at 50 µM in assay [9] was found to be 29%.

Turning to `O=C1c2ccccc2-c2ncnc(-c3ccccc3)c21`, the IC50 came to 21.6 µM in assay [3] and 34 µM in assay [4].

In the case of `Cc1ncc2c(n1)C(=O)c1ccccc1-2`, the IC50 turned out to be 47.1 µM in [3] and 9.4 µM in assay [4].

With `O=C1c2ccccc2-c2nnc(OCc3ccccc3)cc21`, the IC50 in assay [3] was > 100 µM; in assay [4], 55 µM.

`O=C1c2ccccc2-c2nnc(COc3ccc(C(F)(F)F)cc3)cc21`: the results for the inhibition at 10 µM in assay [5] and in assay [6] were 0% and 48%, respectively.

For `O=C1c2ccccc2-c2nnc(-c3cccc([N+](=O)[O-])c3)nc21`, testing at 10 µM in [5] gave an inhibition of 3%. The molecule also displayed an IC50 in assay [4] of 0.912 µM.

Molecule `c1ccc2c(c1)CCc1c-2[nH]c2ccccc12` displayed an IC50 in assay [3] of 12 µM. The inhibition at 25 µM in [10] is 38%.
